In ChEMBL document CHEMBL1145214, “Synthesis, structure-activity relationships at the GABA(A) receptor in rat brain, and differential electrophysiological profile at the recombinant human GABA(A) receptor of a series of substituted 1,2-diphenylimidazoles” (J Med Chem, 2005) one finds Maximal efficacy and EC50 data, which are given here for 29 compounds.

The target of assay [1] is GABA A receptor alpha-2/beta-2/gamma-2 (Homo sapiens) (UniProt P47870+P18507+P47869). The experiment in a line: Maximal efficacy for GABA-evoked chloride currents mediated by human Gamma-aminobutyric acid GABA-A receptor alpha2-beta2-gamma2L expressed in Xenopus oocytes. The class given is cell-based. The conditions noted are these: Oocyte. In short, it runs like this:
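Human α2β2γ2L cDNAs, 1.5 ng total in 30 nL at a 1:1:1 ratio, injected into the animal pole of oocytes. Oocytes held at 15 °C in supplemented modified Barth's solution, pH 7.5. Compounds were applied for 60 s together with GABA at EC10 (10% of the 10 mM GABA maximum), final DMSO ≤0.1%. Readout was % potentiation of Cl- current from concentration-response curves.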

The target in assay [2] is T1, GABA A receptor alpha-2/beta-2/gamma-2 (Homo sapiens, UniProt P18507+P47869+P47870).
T1 sequence (P47870 whole entry): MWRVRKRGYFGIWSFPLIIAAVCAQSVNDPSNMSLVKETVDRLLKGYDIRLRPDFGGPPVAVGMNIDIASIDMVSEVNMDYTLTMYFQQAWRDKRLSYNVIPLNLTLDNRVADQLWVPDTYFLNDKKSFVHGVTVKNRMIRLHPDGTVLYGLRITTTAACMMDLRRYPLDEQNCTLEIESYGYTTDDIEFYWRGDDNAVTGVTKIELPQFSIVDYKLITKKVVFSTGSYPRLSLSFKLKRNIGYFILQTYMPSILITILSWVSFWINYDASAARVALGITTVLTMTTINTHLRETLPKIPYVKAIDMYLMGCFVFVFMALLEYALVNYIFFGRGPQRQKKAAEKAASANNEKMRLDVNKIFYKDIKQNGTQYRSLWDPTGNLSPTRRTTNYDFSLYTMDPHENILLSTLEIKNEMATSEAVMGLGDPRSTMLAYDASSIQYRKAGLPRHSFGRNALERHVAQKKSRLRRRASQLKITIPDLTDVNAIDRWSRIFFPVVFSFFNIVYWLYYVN
T1 sequence (P18507 whole entry): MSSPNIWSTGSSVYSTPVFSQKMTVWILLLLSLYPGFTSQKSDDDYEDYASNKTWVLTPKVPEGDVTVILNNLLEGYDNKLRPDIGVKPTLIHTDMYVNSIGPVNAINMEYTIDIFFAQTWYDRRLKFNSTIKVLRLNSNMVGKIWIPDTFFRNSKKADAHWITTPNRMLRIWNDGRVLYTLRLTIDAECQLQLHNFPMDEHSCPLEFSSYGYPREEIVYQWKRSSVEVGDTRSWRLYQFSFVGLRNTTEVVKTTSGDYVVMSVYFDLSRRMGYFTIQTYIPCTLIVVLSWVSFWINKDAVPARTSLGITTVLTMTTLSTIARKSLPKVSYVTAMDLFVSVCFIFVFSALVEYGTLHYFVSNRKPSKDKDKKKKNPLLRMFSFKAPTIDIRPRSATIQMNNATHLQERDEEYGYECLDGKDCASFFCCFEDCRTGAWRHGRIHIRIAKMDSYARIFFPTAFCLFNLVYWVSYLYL
T1 sequence (P47869 whole entry): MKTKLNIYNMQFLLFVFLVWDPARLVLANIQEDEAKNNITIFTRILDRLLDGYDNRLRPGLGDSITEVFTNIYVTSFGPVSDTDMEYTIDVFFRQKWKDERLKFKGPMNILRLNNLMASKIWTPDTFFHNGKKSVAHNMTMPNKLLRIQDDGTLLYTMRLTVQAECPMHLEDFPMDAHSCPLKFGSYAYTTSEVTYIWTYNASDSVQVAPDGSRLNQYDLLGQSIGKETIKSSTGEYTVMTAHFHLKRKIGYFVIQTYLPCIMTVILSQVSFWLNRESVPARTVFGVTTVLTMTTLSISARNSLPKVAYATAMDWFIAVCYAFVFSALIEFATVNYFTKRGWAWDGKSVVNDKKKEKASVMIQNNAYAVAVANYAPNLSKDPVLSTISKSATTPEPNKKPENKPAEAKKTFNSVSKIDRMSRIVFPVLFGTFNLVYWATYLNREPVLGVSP
As to the kind of experiment: Effective concentration against GABA-evoked chloride currents mediated by human Gamma-aminobutyric acid GABA-A receptor alpha2-beta2-gamma2L expressed in Xenopus oocytes. The class given is cell-based, Oocyte. The essentials:
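Human α2β2γ2L cDNAs, 1.5 ng total in 30 nL at a 1:1:1 ratio, injected into the animal pole of oocytes. Oocytes held at 15 °C in supplemented modified Barth's solution, pH 7.5. Readout was % potentiation of Cl- current from concentration-response curves.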

Assay [3] in a line: Effective concentration required for reversible loss of righting reflex in Xenopus laevis tadpoles. Type of assay: functional, Tadpole.

Broadly, the EC50 is the concentration at which the effect is half-maximal. A low value points to an effect from little substance.

As to `CCOC(=O)c1cn(-c2ccc(Cl)cc2Cl)c(-c2ccc(I)cc2)n1`, the Maximal efficacy in assay [1] came to 180%. Moreover, a half-maximal response in assay [2] (EC50) required 0.45 µM.
For `Cc1cn(-c2ccccc2)c(-c2ccccc2)n1`, in assay [1], the Maximal efficacy is -25%.
Regarding `O=C(O)c1cn(-c2ccc(Cl)cc2Cl)c(-c2ccc(Cl)cc2)n1`, the Maximal efficacy in assay [1] turned out to be 256%. This compound also had an EC50 in assay [2] of 8.7 µM.
`CC(C)c1cccc(C(C)C)c1O` [PROPOFOL]: the Maximal efficacy in assay [1] stood at 461%. The EC50 in assay [3] was found to be 1.9 µM; in assay [2], 11.2 µM.
`CCCC(C)C1(CC)C(=O)NC(=O)NC1=O` (stereo unspecified) [PENTOBARBITAL]: the Maximal efficacy in assay [1] was determined as 214%. In addition, the EC50 in assay [2] was 50 µM.
`CC(=O)[C@H]1CC[C@H]2[C@@H]3CC[C@H]4C[C@H](O)CC[C@]4(C)[C@H]3C(=O)C[C@]12C`: the Maximal efficacy in assay [1] is 322%.
For the compound `CN1CCN(C(=O)c2cn(-c3ccc(Cl)cc3Cl)c(-c3ccc(Cl)cc3)n2)CC1`, in assay [1], the Maximal efficacy stood at 58.2%. Further, the EC50 in assay [2] came out at 1.3 µM.
In the same order, the values of `CCOC(=O)c1cn(-c2ccc(Cl)c(Cl)c2)c(-c2ccc(Cl)cc2)n1` are 521% and 2.3 µM.
For `CCOC(=O)c1cn(-c2ccc(Cl)cc2Cl)c(-c2ccc([N+](=O)[O-])cc2)n1`, in that order: 413% and 2.4 µM.
In the same order, the values of `CCOC(=O)c1cn(-c2ccc(Cl)cc2Cl)c(-c2ccc(OC)cc2)n1` are 362% and 1.9 µM.
Turning to `CCOC(=O)c1cn(-c2ccccc2)c(-c2ccc(OC)cc2)n1`, in assay [1], the Maximal efficacy was 369%. The same compound displayed an EC50 in assay [2] of 9.1 µM.
For `CCOC(=O)c1cncn1[C@H](C)c1ccccc1` [ETOMIDATE], the Maximal efficacy in assay [1] was 501%. In addition, the EC50 in assay [3] came to 2.3 µM.
As to `CCOC(=O)c1cn(-c2ccc(Cl)cc2Cl)c(-c2ccc(NC(C)=O)cc2)n1`, in assay [1], the Maximal efficacy came out at 209%. Also, the response in assay [2] was half-maximal at 19 µM (EC50).
In the same order, the values of `CCOC(=O)c1cn(-c2ccc(Cl)cc2Cl)c(-c2ccc(C)cc2)n1` are 568% and 1 µM.
Regarding `O=C(OCCN1CCCCC1)c1cn(-c2ccc(Cl)cc2Cl)c(-c2ccc(Br)cc2)n1`, the Maximal efficacy in assay [1] was -14%.
With `CCOC(=O)c1cn(-c2ccc(Cl)cc2Cl)c(-c2ccc(Cl)cc2)n1`, the Maximal efficacy in assay [1] amounted to 390%. Besides, the EC50 in assay [3] is 1.2 µM; in assay [2], 0.6 µM.
For `CCOC(=O)c1cn(-c2ccc(Cl)cc2Cl)c(-c2ccccc2)n1`, the Maximal efficacy in assay [1] turned out to be 508%. Besides, the EC50 in assay [2] was determined as 1.8 µM.
For the compound `CCCOC(=O)c1cn(-c2ccc(Cl)cc2Cl)c(-c2ccc(Br)cc2)n1`, in assay [1], the Maximal efficacy came to 537%. The same compound showed an EC50 in assay [2] of 1.7 µM.
For the compound `CCOC(=O)c1cn(-c2ccccc2)c(-c2ccc(Cl)cc2)n1`, in assay [1], the Maximal efficacy was determined as 458%. Also, in assay [2], a half-maximal response (EC50) required 4.2 µM.
Turning to `CCOC(=O)c1cn(-c2ccc(Cl)cc2)c(-c2ccc(Cl)cc2)n1`, in assay [1], the Maximal efficacy came to 302%. This compound displayed a half-maximal effective concentration (EC50) in assay [2] of 1.5 µM.
Take `c1ccc(-c2nccn2-c2ccccc2)cc1`: in assay [1], the Maximal efficacy was -5.3%.
Regarding `CCOC(=O)c1cn(-c2ccc(F)cc2)c(-c2ccc(F)cc2)n1`, the Maximal efficacy in assay [1] came out at 569%. Further, a half-maximal response in assay [2] (EC50) required 3.1 µM.
As for `CCOC(=O)c1cn(-c2ccc(Cl)cc2Cl)c(-c2ccc(N)cc2)n1`, in assay [1], the Maximal efficacy amounted to 406%. This compound also yielded an EC50 in assay [2] of 4.3 µM.
For `CCOC(=O)c1cn(-c2ccccc2)c(-c2ccc(C)cc2)n1`, in that order: 625% and 4.1 µM.
In the same order, the values of `CCOC(=O)c1cn(-c2cccc(Cl)c2)c(-c2ccccc2)n1` are 350% and 3 µM.
Take `CCOC(=O)c1cn(-c2ccc(Cl)cc2Cl)c(-c2ccc(Br)cc2)n1`: in assay [1], the Maximal efficacy is 388%. In assay [2], this compound registered an EC50 of 0.19 µM.
For `CCOC(=O)c1cn(-c2ccccc2)c(-c2ccccc2)n1`, in that order: 638% and 6.4 µM.
Take `COC(=O)c1cn(-c2ccc(Cl)cc2Cl)c(-c2ccc(Br)cc2)n1`: the Maximal efficacy in assay [1] amounted to 258%. The compound further gave an EC50 in assay [2] of 3.4 µM.
For `CCN(CC)C(=O)c1cn(-c2ccc(Cl)cc2Cl)c(-c2ccc(Cl)cc2)n1`, in that order: 32.4% and 4.4 µM.
